Measured values from ChEMBL document CHEMBL3124771, “Design, synthesis and antitubercular evaluation of novel series of N-[4-(piperazin-1-yl)phenyl]cinnamamide derivatives” (Eur J Med Chem, 2014).
In brackets after ≈: the same amount, converted by molar mass.

Assays:
[1] = system: Mycobacterium tuberculosis; assay: Antitubercular activity against Mycobacterium tuberculosis H37Rv after 7 days by resazurin microtitre assay; assay type: functional; conditions: 168 h
Summary of the method: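 M. tb H37Rv in Middlebrook 7H9 broth; compounds dissolved in DMSO (2 mg/ml stock), serially diluted in 96-well plate to 1.56–50 μg/ml, 100 μl cell suspension per well. After 7 days, 0.02% w/v resazurin added, incubated 1 more day; MIC = lowest concentration preventing blue-to-pink colour change (>90% inhibition), read visually. Isoniazid reference.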

[2] = Selectivity index, ratio of IC50 for African green monkey Vero cells to MIC for Mycobacterium tuberculosis H37Rv; assay type: toxicity, cell-based; conditions: read-out: Selectivity Index
Summary of the method: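 SI = Vero IC50 / H37Rv MIC. Vero cytotoxicity by MTT: subcultured cells exposed 72 h to 125, 62.5, 31.25 μg/ml; MTT added 4 h, formazan dissolved in DMSO. MIC by REMA: H37Rv in 7H9 broth, 1.56–50 μg/ml serial dilutions, 7 days then resazurin 1 day, visual colour read.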

Vero = assay: Cytotoxicity against African green monkey Vero cells after 72 hrs by MTT assay; assay type: cell-based; conditions: Chlorocebus sabaeus
Summary of the method: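 Vero cells subcultured, then exposed to compound at 125, 62.5 and 31.25 μg/ml for 72 h. MTT added for a further 4 h; formazan dissolved in DMSO. Viability read from tetrazolium-to-formazan conversion and reported as IC50.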

SMILES | MIC90 [1] [µg/mL] | selectivity ratio [2] | IC50 (Vero) [µg/mL]
O=C(/C=C/c1ccc([N+](=O)[O-])cc1)Nc1ccc(N2CCN(C(=O)Oc3ccccc3)CC2)c(F)c1 | > 50 | – | –
O=C(/C=C/c1ccc([N+](=O)[O-])cc1)Nc1ccc(N2CCNCC2)c(F)c1 | 12.5 (≈ 33.7 µM) | – | –
O=C(/C=C/c1ccccc1)Nc1ccc(N2CCN(C(=O)c3ccc([N+](=O)[O-])cc3)CC2)cc1 | > 50 | – | –
COC(=O)N1CCN(c2ccc(NC(=O)/C=C/c3ccccc3)cc2)CC1 | > 50 | – | –
O=C(/C=C/c1ccccc1)Nc1ccc(N2CCN(C(=O)Oc3ccccc3)CC2)c(F)c1 | > 50 | – | –
CN1CCN(c2ccc(NC(=O)/C=C/c3ccc([N+](=O)[O-])cc3)cc2)CC1 | 12.5 (≈ 34.1 µM) | – | –
O=C(/C=C/c1ccccc1)Nc1ccc(N2CCN(C(=O)c3ccc(F)cc3)CC2)c(F)c1 | > 50 | – | –
CN1CCN(c2ccc(NC(=O)/C=C/c3ccccc3)cc2F)CC1 | 25 (≈ 73.7 µM) | – | –
O=C(/C=C/c1ccc([N+](=O)[O-])cc1)Nc1ccc(N2CCN(C(=O)c3ccccc3C(F)(F)F)CC2)c(F)c1 | > 50 | – | –
O=C(/C=C/c1ccc([N+](=O)[O-])cc1)Nc1ccc(N2CCN(C(=O)c3ccc([N+](=O)[O-])cc3)CC2)cc1 | > 50 | – | –
CCN1CCN(c2ccc(NC(=O)/C=C/c3ccccc3)cc2F)CC1 | 12.5 (≈ 35.4 µM) | > 10 | > 125
O=C(/C=C/c1ccccc1)Nc1ccc(N2CCN(C(=O)c3ccncc3)CC2)cc1 | 50 (≈ 121 µM) | – | –
O=C(/C=C/c1ccccc1)Nc1ccc(N2CCN(c3ccccn3)CC2)c(F)c1 | > 50 | – | –
O=C(/C=C/c1ccc([N+](=O)[O-])cc1)Nc1ccc(N2CCN(C(=O)c3ccc(F)cc3)CC2)cc1 | 12.5 (≈ 26.3 µM) | > 10 | > 125
CC(C)(C)OC(=O)N1CCN(c2ccc(NC(=O)/C=C/c3ccccc3)cc2F)CC1 | 50 (≈ 118 µM) | – | –
CCOC(=O)N1CCN(c2ccc(NC(=O)/C=C/c3ccccc3)cc2)CC1 | > 50 | – | –
O=C(/C=C/c1ccc([N+](=O)[O-])cc1)Nc1ccc(N2CCN(C(=O)c3ccccc3C(F)(F)F)CC2)cc1 | > 50 | – | –
CC(C)(C)OC(=O)N1CCN(c2ccc(NC(=O)/C=C/c3ccc([N+](=O)[O-])cc3)cc2)CC1 | 12.5 (≈ 27.6 µM) | – | –
CN1CCN(c2ccc(NC(=O)/C=C/c3ccc([N+](=O)[O-])cc3)cc2F)CC1 | 25 (≈ 65 µM) | – | –
CN1CCN(c2ccc(NC(=O)/C=C/c3ccccc3)cc2)CC1 | 6.25 (≈ 19.4 µM) | > 10 | > 125
O=C(/C=C/c1ccc([N+](=O)[O-])cc1)Nc1ccc(N2CCN(c3ccccn3)CC2)cc1 | > 50 | – | –
CC(C)(C)OC(=O)N1CCN(c2ccc(NC(=O)/C=C/c3ccc([N+](=O)[O-])cc3)cc2F)CC1 | 50 (≈ 106 µM) | – | –
O=C(/C=C/c1ccc([N+](=O)[O-])cc1)Nc1ccc(N2CCN(C(=O)c3ccncc3)CC2)c(F)c1 | 12.5 (≈ 26.3 µM) | > 10 | > 125
O=C(/C=C/c1ccc([N+](=O)[O-])cc1)Nc1ccc(N2CCN(c3ccccn3)CC2)c(F)c1 | > 50 | – | –
CCN1CCN(c2ccc(NC(=O)/C=C/c3ccccc3)cc2)CC1 | 12.5 (≈ 37.3 µM) | – | –
CCOC(=O)N1CCN(c2ccc(NC(=O)/C=C/c3ccccc3)cc2F)CC1 | > 50 | – | –
O=C(/C=C/c1ccccc1)Nc1ccc(N2CCN(c3ccccn3)CC2)cc1 | > 50 | – | –

SMILES | MIC90 [1] [µg/mL] | selectivity ratio [2] | IC50 (Vero) [µg/mL]
NNC(=O)c1ccncc1 [ISONIAZID] | 0.39 (≈ 2.84 µM) | – | –
COC(=O)N1CCN(c2ccc(NC(=O)/C=C/c3ccc([N+](=O)[O-])cc3)cc2F)CC1 | > 50 | – | –
O=C(/C=C/c1ccccc1)Nc1ccc(N2CCN(C(=O)c3ccc([N+](=O)[O-])cc3)CC2)c(F)c1 | 12.5 (≈ 26.3 µM) | – | –
CCN1CCN(c2ccc(NC(=O)/C=C/c3ccc([N+](=O)[O-])cc3)cc2F)CC1 | > 50 | – | –
O=C(/C=C/c1ccc([N+](=O)[O-])cc1)Nc1ccc(N2CCN(C(=O)Oc3ccccc3)CC2)cc1 | > 50 | – | –
COC(=O)N1CCN(c2ccc(NC(=O)/C=C/c3ccccc3)cc2F)CC1 | > 50 | – | –
O=C(/C=C/c1ccc([N+](=O)[O-])cc1)Nc1ccc(N2CCN(C(=O)c3cc(Cl)cc(Cl)c3)CC2)cc1 | > 50 | – | –
O=C(/C=C/c1ccccc1)Nc1ccc(N2CCNCC2)cc1 | 12.5 (≈ 40.7 µM) | – | –
O=C(/C=C/c1ccccc1)Nc1ccc(N2CCN(C(=O)c3ccccc3C(F)(F)F)CC2)cc1 | 50 (≈ 104 µM) | – | –
O=C(/C=C/c1ccc([N+](=O)[O-])cc1)Nc1ccc(N2CCN(C(=O)c3ccc(F)cc3)CC2)c(F)c1 | 12.5 (≈ 25.4 µM) | – | –
O=C(/C=C/c1ccccc1)Nc1ccc(N2CCN(C(=O)c3ccncc3)CC2)c(F)c1 | > 50 | – | –
CC(C)(C)OC(=O)N1CCN(c2ccc(NC(=O)/C=C/c3ccccc3)cc2)CC1 | 12.5 (≈ 30.7 µM) | – | –
CCN1CCN(c2ccc(NC(=O)/C=C/c3ccc([N+](=O)[O-])cc3)cc2)CC1 | 12.5 (≈ 32.9 µM) | – | –
O=C(/C=C/c1ccccc1)Nc1ccc(N2CCN(C(=O)Oc3ccccc3)CC2)cc1 | > 50 | – | –
O=C(/C=C/c1ccccc1)Nc1ccc(N2CCN(C(=O)c3ccccc3C(F)(F)F)CC2)c(F)c1 | 3.12 (≈ 6.28 µM) | > 40 | > 125
O=C(/C=C/c1ccccc1)Nc1ccc(N2CCNCC2)c(F)c1 | 25 (≈ 76.8 µM) | – | –
O=C(/C=C/c1ccc([N+](=O)[O-])cc1)Nc1ccc(N2CCN(C(=O)c3cc(Cl)cc(Cl)c3)CC2)c(F)c1 | 12.5 (≈ 23 µM) | – | –
O=C(/C=C/c1ccccc1)Nc1ccc(N2CCN(C(=O)c3cc(Cl)cc(Cl)c3)CC2)c(F)c1 | 12.5 (≈ 25.1 µM) | – | –
O=C(/C=C/c1ccccc1)Nc1ccc(N2CCN(C(=O)c3cc(Cl)cc(Cl)c3)CC2)cc1 | > 50 | – | –
O=C(/C=C/c1ccc([N+](=O)[O-])cc1)Nc1ccc(N2CCN(C(=O)c3ccncc3)CC2)cc1 | > 50 | – | –
O=C(/C=C/c1ccc([N+](=O)[O-])cc1)Nc1ccc(N2CCN(C(=O)c3ccc([N+](=O)[O-])cc3)CC2)c(F)c1 | > 50 | – | –
O=C(/C=C/c1ccccc1)Nc1ccc(N2CCN(C(=O)c3ccc(F)cc3)CC2)cc1 | 25 (≈ 58.2 µM) | – | –
CCOC(=O)N1CCN(c2ccc(NC(=O)/C=C/c3ccc([N+](=O)[O-])cc3)cc2)CC1 | > 50 | – | –
O=C(/C=C/c1ccc([N+](=O)[O-])cc1)Nc1ccc(N2CCNCC2)cc1 | 50 (≈ 142 µM) | – | –
COC(=O)N1CCN(c2ccc(NC(=O)/C=C/c3ccc([N+](=O)[O-])cc3)cc2)CC1 | > 50 | – | –
CCOC(=O)N1CCN(c2ccc(NC(=O)/C=C/c3ccc([N+](=O)[O-])cc3)cc2F)CC1 | > 50 | – | –
